pEC50, pIC50: −log10 of the molar value. Converted amounts (≈) assume the structure as drawn. The source made the active and inactive calls. The calls are words filed in the database; no cut-off is given here.
Tests used:
[1] = target: Voltage-gated potassium channel, KQT; KCNQ2(Kv7.2)/KCNQ3(Kv7.3) (Homo sapiens, UniProt O43525+O43526); assay: Activation of KCNQ2/3 (unknown origin); type: protein-complex assay
[2] = target: T1, Potassium voltage-gated channel subfamily KQT member 1 (Homo sapiens, UniProt P51787); assay: Inhibition of KCNQ1 (unknown origin)
T1 sequence (P51787 whole entry): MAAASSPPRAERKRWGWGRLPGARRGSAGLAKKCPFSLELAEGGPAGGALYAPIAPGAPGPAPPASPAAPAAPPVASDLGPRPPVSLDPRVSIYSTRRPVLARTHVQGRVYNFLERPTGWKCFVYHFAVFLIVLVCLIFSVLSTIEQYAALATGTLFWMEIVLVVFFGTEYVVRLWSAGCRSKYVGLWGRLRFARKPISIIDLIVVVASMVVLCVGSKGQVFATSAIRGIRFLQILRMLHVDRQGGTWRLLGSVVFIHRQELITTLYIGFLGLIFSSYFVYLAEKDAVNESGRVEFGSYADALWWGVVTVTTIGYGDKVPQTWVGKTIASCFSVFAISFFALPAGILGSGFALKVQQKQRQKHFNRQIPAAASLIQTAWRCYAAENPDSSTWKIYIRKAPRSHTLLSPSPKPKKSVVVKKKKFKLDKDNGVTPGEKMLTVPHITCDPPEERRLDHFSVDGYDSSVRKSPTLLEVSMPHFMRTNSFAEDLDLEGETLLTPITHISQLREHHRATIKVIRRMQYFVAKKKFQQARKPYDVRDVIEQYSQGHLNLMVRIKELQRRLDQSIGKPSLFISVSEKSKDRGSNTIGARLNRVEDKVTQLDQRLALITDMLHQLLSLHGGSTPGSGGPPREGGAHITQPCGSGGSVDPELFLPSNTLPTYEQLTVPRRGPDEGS

[3] = target: T2, Transient receptor potential cation channel subfamily A member 1 (Homo sapiens, UniProt O75762); assay: Inhibition of full length human TRPA1 at a holding potential of 15 mV measured after 1 min by PatchXpress electrophysiology assay
T2 sequence (O75762 whole entry): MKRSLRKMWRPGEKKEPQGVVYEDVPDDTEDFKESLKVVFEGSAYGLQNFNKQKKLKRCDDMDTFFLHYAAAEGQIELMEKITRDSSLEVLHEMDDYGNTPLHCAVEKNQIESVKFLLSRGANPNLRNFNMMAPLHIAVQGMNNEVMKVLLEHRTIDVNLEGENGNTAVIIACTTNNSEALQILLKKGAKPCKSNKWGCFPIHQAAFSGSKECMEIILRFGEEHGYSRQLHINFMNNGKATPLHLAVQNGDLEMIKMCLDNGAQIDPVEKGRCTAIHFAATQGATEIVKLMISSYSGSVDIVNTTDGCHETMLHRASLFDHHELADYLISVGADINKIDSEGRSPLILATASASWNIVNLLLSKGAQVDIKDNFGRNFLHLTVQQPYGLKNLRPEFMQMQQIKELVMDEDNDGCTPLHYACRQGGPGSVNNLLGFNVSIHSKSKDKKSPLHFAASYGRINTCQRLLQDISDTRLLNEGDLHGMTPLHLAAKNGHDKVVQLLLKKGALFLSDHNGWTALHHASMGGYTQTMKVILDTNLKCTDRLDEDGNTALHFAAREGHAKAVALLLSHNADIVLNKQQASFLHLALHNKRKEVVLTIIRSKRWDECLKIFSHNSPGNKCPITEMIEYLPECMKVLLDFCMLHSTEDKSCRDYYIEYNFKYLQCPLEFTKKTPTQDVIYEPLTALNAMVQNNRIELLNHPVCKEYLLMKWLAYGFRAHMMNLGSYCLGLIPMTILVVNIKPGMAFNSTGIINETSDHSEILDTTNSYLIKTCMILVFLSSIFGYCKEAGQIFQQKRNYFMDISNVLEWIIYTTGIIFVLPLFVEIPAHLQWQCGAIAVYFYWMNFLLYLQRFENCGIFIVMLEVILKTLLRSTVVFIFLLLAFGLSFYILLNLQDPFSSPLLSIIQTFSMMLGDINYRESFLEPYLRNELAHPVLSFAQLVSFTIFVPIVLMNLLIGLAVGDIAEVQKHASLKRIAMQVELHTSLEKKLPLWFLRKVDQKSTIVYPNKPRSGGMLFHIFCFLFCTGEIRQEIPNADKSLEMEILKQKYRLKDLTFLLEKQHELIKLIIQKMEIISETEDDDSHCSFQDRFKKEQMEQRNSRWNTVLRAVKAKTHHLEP
Summary of the method: (§1)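 Medium-throughput PatchXpress electrophysiology on HEK293-T-rex cells expressing TRPA1 (human line; selected compounds also run in a rat TRPA1 line).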

[4] = target: T3, Transient receptor potential cation channel subfamily A member 1 (Rattus norvegicus, UniProt Q6RI86); assay: Inhibition of full length rat TRPA1 at a holding potential of 15 mV measured after 1 min by PatchXpress electrophysiology assay; summary of the method: as §1
T3 sequence (Q6RI86 whole entry): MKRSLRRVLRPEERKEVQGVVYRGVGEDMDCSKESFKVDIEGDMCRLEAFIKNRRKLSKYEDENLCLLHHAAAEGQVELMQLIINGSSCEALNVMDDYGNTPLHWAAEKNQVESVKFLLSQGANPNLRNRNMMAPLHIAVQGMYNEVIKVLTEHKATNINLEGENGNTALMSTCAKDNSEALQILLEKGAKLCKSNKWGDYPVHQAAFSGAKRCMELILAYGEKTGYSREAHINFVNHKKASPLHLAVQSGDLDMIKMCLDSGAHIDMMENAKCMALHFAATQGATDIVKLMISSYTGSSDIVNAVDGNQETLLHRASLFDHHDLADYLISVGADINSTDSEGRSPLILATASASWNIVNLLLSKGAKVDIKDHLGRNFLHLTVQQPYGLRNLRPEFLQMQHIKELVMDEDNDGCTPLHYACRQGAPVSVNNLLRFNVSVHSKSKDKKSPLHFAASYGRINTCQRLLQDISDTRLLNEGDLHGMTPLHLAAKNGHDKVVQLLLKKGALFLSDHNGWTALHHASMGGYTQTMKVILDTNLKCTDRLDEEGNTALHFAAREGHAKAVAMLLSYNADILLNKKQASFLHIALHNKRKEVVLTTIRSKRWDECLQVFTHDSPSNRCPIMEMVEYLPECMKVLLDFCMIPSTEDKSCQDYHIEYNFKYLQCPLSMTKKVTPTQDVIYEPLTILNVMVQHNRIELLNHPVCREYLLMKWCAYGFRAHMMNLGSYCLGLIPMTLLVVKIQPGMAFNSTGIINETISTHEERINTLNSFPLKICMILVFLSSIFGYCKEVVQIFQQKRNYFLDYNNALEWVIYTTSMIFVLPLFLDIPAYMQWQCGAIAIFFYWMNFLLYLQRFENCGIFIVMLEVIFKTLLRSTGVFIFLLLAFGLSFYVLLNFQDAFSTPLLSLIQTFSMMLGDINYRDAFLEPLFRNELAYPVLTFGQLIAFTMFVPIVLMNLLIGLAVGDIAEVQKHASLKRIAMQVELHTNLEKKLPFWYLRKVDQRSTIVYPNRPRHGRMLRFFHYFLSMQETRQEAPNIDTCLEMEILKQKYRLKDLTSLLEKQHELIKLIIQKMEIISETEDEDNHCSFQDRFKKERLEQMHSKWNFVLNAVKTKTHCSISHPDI

[5] = Intrinsic clearance in human liver microsomes; type: ADME, microsome; settings: read-out: CLH
[6] = Intrinsic clearance in rat liver microsomes; type: ADME, microsome; settings: read-out: CLH
MDR1 [7] = assay: Permeability across basolateral to apical side in RRCK cells expressing MDR1; type: ADME, cell-based, Canis lupus familiaris, MDCKII-LE; settings: dog, MDCK-MDR1; read-out: permeability
MDR1 [8] = assay: Permeability across apical to basolateral side in RRCK cells expressing MDR1; type: ADME, cell-based, Canis lupus familiaris, MDCKII-LE; settings: dog, MDCK-MDR1; read-out: permeability
[9] = Aqueous solubility of the compound by kinetic miniaturized shakeflask method; type: physicochemical; settings: buffer
Summary of the method: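 Kinetic miniaturized shake-flask method, starting from a DMSO stock solution.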

[10] = target: T2, Transient receptor potential cation channel subfamily A member 1; assay: Antagonist activity at human TRPA1 by calcium flux based FLIPR assay
Summary of the method: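 High-throughput antagonist-mode FLIPR Ca2+ imaging screen of the internal library in 384-well format; hits confirmed by single-rig electrophysiology.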

[11] = target: Sodium channel protein type 5 subunit alpha (Homo sapiens, UniProt Q14524); assay: Inhibition of Nav1.5 (unknown origin)
Sequence of Sodium channel protein type 5 subunit alpha (Q14524 whole entry): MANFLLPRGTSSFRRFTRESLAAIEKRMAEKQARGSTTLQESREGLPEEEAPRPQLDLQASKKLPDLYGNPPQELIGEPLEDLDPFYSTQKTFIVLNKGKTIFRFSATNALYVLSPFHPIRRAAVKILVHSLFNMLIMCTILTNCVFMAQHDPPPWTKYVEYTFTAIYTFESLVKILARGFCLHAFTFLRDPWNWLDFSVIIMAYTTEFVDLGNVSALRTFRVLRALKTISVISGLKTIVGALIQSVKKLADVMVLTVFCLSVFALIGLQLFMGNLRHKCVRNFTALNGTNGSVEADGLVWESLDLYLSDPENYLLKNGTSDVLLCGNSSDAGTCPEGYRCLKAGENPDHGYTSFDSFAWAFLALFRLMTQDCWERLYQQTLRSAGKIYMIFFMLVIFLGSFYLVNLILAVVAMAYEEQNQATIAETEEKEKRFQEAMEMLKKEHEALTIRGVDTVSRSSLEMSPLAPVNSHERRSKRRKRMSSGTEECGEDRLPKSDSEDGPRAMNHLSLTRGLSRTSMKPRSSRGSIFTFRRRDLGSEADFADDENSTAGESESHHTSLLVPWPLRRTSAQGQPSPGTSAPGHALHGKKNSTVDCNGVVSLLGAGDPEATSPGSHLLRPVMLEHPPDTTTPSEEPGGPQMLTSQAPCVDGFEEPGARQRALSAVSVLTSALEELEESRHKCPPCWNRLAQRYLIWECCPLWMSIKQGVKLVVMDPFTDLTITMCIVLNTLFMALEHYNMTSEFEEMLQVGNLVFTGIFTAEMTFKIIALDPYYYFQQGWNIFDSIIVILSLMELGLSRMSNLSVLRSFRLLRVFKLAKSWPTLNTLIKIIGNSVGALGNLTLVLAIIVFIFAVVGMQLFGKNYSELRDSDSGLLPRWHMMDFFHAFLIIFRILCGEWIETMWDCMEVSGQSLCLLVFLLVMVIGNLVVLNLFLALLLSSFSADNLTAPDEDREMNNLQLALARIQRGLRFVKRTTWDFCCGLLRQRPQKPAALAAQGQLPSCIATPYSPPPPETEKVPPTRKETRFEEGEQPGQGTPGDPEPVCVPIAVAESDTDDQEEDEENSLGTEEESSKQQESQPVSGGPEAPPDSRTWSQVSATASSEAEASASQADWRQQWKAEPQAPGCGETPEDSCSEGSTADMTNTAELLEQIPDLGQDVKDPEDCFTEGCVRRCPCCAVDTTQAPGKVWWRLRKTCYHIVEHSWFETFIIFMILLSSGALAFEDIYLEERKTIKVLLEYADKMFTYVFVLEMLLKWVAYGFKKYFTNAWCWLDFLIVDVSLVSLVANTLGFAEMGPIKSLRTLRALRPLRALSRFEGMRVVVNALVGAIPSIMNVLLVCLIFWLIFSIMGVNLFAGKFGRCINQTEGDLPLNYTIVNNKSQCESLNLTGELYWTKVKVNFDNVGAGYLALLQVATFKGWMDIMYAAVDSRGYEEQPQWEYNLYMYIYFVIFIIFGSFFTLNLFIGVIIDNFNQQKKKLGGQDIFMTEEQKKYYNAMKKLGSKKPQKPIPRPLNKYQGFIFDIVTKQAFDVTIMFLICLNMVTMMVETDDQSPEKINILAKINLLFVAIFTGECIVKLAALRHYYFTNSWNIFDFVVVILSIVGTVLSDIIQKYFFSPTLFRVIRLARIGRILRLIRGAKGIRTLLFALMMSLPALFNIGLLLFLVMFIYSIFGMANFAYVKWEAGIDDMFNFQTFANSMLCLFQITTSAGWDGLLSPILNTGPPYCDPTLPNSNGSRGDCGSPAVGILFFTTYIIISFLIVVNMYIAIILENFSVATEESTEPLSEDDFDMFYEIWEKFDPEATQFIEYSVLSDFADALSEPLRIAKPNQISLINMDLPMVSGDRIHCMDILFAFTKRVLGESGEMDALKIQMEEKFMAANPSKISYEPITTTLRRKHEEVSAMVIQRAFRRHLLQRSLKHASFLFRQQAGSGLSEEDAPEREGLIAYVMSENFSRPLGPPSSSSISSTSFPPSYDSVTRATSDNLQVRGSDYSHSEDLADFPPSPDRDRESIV

[12] = target: Sodium channel protein type 9 subunit alpha (Homo sapiens, UniProt Q15858); assay: Inhibition of Nav1.7 (unknown origin)
[13] = target: Transient receptor potential cation channel subfamily V member 1 (Homo sapiens, UniProt Q8NER1); assay: Inhibition of TRPV1 (unknown origin)
Sequence of Transient receptor potential cation channel subfamily V member 1 (Q8NER1 whole entry): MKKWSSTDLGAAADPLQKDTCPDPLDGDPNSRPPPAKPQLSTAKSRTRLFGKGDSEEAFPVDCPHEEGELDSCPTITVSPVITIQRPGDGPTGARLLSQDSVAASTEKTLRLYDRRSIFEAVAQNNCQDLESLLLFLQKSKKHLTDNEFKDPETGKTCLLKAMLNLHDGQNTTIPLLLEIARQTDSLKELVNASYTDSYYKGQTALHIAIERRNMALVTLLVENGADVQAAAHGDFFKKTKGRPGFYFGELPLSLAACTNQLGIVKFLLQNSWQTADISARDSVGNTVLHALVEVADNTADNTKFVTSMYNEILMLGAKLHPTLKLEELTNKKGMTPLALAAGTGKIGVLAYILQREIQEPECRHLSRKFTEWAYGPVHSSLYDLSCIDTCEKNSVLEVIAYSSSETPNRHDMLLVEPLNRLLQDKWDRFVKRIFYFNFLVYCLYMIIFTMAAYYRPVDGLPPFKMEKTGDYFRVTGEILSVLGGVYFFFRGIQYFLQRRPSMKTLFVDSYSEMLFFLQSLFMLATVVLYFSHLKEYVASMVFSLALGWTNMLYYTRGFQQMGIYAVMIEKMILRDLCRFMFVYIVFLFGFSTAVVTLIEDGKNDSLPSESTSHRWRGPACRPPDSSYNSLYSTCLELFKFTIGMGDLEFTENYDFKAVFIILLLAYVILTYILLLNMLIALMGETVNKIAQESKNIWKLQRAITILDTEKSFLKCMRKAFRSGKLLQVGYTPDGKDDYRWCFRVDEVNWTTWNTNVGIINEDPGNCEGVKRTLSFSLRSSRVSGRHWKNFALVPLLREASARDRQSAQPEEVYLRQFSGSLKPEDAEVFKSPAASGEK

[14] = target: T3, Transient receptor potential cation channel subfamily A member 1; assay: Inhibition of rat TRPA1 at a holding potential of 15 mV measured after 1 min by whole-cell manual patch clamp electrophysiology assay
Rattus norvegicus [15] = assay: Anti-inflammatory activity in po dosed Sprague-Dawley rat assessed as reduction in flinching dosed 2 hrs prior to subcutaneous administration of AITC in right hand paw measured for 30 mins; type: functional
Summary of the method: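 Oral dosing in rats; AITC then given subcutaneously into the right hind paw. Paw flinching is scored, and the minimum effective dose is taken as the lowest dose giving a significant reduction.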

Rattus norvegicus [16] = assay: Suppression of cinnamaldehyde-induced flare response in Sprague-Dawley rat at 10 to 100 mg/kg administered systemically measured after 75 mins by recording blood flow for 30 mins by laser Doppler sonography method; type: functional, organism-based
Summary of the method: (§2)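 Rats dosed orally at 10, 30 and 100 mg/kg, with mean systemic concentrations measured. Flare is induced by cinnamaldehyde and blood flow read by laser Doppler sonography, compared against vehicle and a TRPV1 antagonist given as a mechanistic comparator.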

Blood = assay: Drug level in Sprague-Dawley rat blood at 10 to 100 mg/kg, po; type: ADME, organism-based; settings: in vivo, read-out: Drug uptake; summary of the method: as §2
[17] = target: Voltage-gated inwardly rectifying potassium channel KCNH2 (Homo sapiens, UniProt Q12809)
MDCKII-LE = assay: Permeability in RRCK cells expressing MDR1; settings: dog
[18] = Inhibition of full length opossum TRPA1 at a holding potential of 15 mV measured after 1 min by PatchXpress electrophysiology assay; parameters: species or system Monodelphis domestica
[19] = Inhibition of full length opossum TRPA1 hS5 chimera at a holding potential of 15 mV measured after 1 min by PatchXpress electrophysiology assay; parameters: species or system Monodelphis domestica
[20] = target: T2, Transient receptor potential cation channel subfamily A member 1; assay: Inhibition of full length human TRPA1 oS5 chimera at a holding potential of 15 mV measured after 1 min by PatchXpress electrophysiology assay
Rattus norvegicus [21] = assay: Suppression of cinnamaldehyde-induced flare response in Sprague-Dawley rat at 50 mg/ml administered topically measured after 60 mins by recording blood flow for 30 mins by laser Doppler sonography method; type: functional
Summary of the method: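 Compound formulated in vehicle, applied topically to rat skin at 50 mg/mL and left for a set time. Then 20% v/v cinnamaldehyde in the same vehicle is applied at that site, and local blood flow is measured by laser Doppler sonography. Free plasma concentrations are also determined.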

[22] = Permeability in Sprague-Dawley rat skin; type: ADME, Zone of skin; settings: read-out: permeability (converted)
Summary of the method: (§3)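 Skin flux study after topical administration. Skin permeability is given in cm/h, and compound concentrations are measured separately in the epidermal and dermal layers, expressed as μg/g.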

[23] = Drug level in Sprague-Dawley rat skin epidermal layer; type: ADME, Skin epidermis; settings: in vivo; summary of the method: as §3
[24] = Drug level in Sprague-Dawley rat skin dermal layer; type: ADME, Dermis; settings: in vivo; summary of the method: as §3
[25] = Unbound fraction in Sprague-Dawley rat plasma
[26] = target: Transient receptor potential cation channel subfamily A member 1 (Rattus norvegicus) (UniProt Q6RI86); settings: 1 uM
Sequence of Transient receptor potential cation channel subfamily A member 1 (Rattus norvegicus) (Q6RI86 whole entry): as the sequence (Q6RI86 whole entry) above

N#Cc1ccc(-c2n[nH]c3cc(OC(F)(F)F)ccc23)cc1
pEC50 [1]: < 4.52 | pIC50 [2]: < 5.52 | pIC50 [3]: 6.16 | pIC50 [4]: 6.61 | microsomal CLint [5]: < 8 µL/min/mg | microsomal CLint [6]: 58 µL/min/mg | Papp B→A (MDR1 [7]): 8 ×10⁻⁶ cm/s | Papp A→B (MDR1 [8]): 4 ×10⁻⁶ cm/s | solubility kinetic [9]: 4.8 µg/mL (≈ 15.8 µM) | pIC50 [10]: < 5.00 | pIC50 [11]: 4.76 | pIC50 [12]: 4.75 | pIC50 [13]: < 4.52 | pIC50 [14]: 6.71 | Activity (Rattus norvegicus [15]): Dose-dependent effect | minimal effective dose (Rattus norvegicus [15]; read-out: MED): 100 mg/kg | Activity (Rattus norvegicus [16]): Active | concentration (Blood): 11 to 52 nM | pIC50 [17]: < 4.52 | Papp (MDCKII-LE): < 0.1 ×10⁻⁶ cm/s

COCCNC(=O)c1ccc2c(-c3ccc(C#N)cc3)n[nH]c2c1
pIC50 [3]: 5.57 | pIC50 [4]: 6.34

Fc1ccc(Nc2n[nH]c3cc(OC(F)(F)F)cnc23)cc1F
pIC50 [3]: 7.70 | pIC50 [18]: < 4.52 | pIC50 [4]: 7.96 | pIC50 [19]: 6.88 | pIC50 [20]: 4.80 | microsomal CLint [5]: 73 µL/min/mg | microsomal CLint [6]: 99 µL/min/mg | Papp B→A (MDR1 [7]): 7 ×10⁻⁶ cm/s | Papp A→B (MDR1 [8]): 2 ×10⁻⁶ cm/s | solubility kinetic [9]: 1.6 µg/mL (≈ 4.85 µM) | pIC50 [10]: 6.48 | pIC50 [11]: 4.74 | pIC50 [12]: 5.06 | pIC50 [13]: < 4.52 | pIC50 [14]: 7.96 | Activity (Rattus norvegicus [21]): Active | Papp [22]: 0.00333 ×10⁻⁶ cm/s | Drug uptake [23]: 304 µg/g | Drug uptake [24]: 20 µg/g | Drug uptake(free) [25]: 7 to 59 nM

Fc1ccc(Nc2n[nH]c3cc(C(F)(F)F)ccc23)cc1F
pIC50 [3]: 7.28 | pIC50 [4]: 8.05

FC(F)(F)c1ccc2c(Nc3ccc(C(F)(F)F)nc3)n[nH]c2c1
pIC50 [3]: < 5.00

Fc1ccc2[nH]c(-c3n[nH]c4cc(OC(F)(F)F)ccc34)cc2c1
pIC50 [3]: 6.13 | pIC50 [4]: 6.94

FC(F)(F)c1ccc2c(Nc3ccc(Cl)cc3)n[nH]c2c1
pIC50 [3]: 7.38 | pIC50 [4]: 8.05

Fc1ccc(Nc2n[nH]c3cc(Cl)ccc23)cc1F
pIC50 [3]: 6.95 | pIC50 [4]: 7.31

Fc1ccc(-c2n[nH]c3cc(NC4CCN(CC5CC5)CC4)cnc23)cc1
pIC50 [3]: 5.33 | pIC50 [4]: 5.73

Fc1ccc(Nc2n[nH]c3cc(-c4ccccc4OC(F)(F)F)ccc23)cc1F
pIC50 [3]: 5.92

Fc1ccc(Nc2n[nH]c3cc(C(F)(F)F)ncc23)cc1F
pIC50 [3]: 6.19

Fc1ccc2[nH]c(-c3n[nH]c4cc(OC(F)(F)F)cnc34)cc2c1
pIC50 [3]: 7.04 | pIC50 [4]: 8.10

Clc1ccc(Nc2n[nH]c3ccccc23)cc1
pIC50 [3]: 4.93

Fc1ccc(Nc2n[nH]c3cc(C(F)(F)F)cnc23)cc1F
pIC50 [3]: 7.42 | pIC50 [4]: 7.64

N#Cc1ccc(-c2n[nH]c3cc(OC(F)(F)F)ccc23)cn1
pIC50 [3]: 5.93 | pIC50 [4]: 6.57

Fc1ccc(-c2n[nH]c3cc(OC(F)(F)F)cnc23)cc1F
pIC50 [3]: 6.87 | pIC50 [4]: 6.89

CN(c1ccc(Cl)nc1)c1nn(C)c2cc(C(F)(F)F)ccc12
pIC50 [3]: < 5.00

Fc1ccc(Nc2n[nH]c3cc(OC(F)(F)F)cnc23)nc1
pIC50 [3]: 5.60 | pIC50 [4]: 6.09

CN(c1ccc(Cl)nc1)c1n[nH]c2cc(C(F)(F)F)ccc12
pIC50 [3]: < 5.00

Cn1nc(Nc2ccc(Cl)nc2)c2ccc(C(F)(F)F)cc21
pIC50 [3]: < 5.00

N#Cc1ccc(-c2n[nH]c3cc(OC(F)(F)F)ccc23)s1
pIC50 [3]: 7.13 | pIC50 [4]: 7.10

FC(F)(F)c1ccc2c(Nc3ccc(Cl)nc3)n[nH]c2c1
pEC50 [1]: 7.43 | pIC50 [2]: 5.59 | pIC50 [3]: 6.26 | pIC50 [10]: 5.60 | pIC50 [11]: 5.07 | pIC50 [13]: < 4.52 | pIC50 [17]: < 4.00

Fc1ccc(Nc2n[nH]c3cc(-c4ccc(F)c(F)c4)ccc23)cc1F
pIC50 [3]: 5.43

Fc1ccc(Nc2n[nH]c3cc(OC(F)(F)F)ccc23)cc1F
pIC50 [3]: 6.88 | pIC50 [4]: > 7.00 | inhibition [26]: 96%

Fc1ccc(-c2n[nH]c3cc(OC(F)(F)F)cnc23)cc1
pIC50 [3]: 6.59 | pIC50 [4]: 6.67

Fc1ccc(-c2n[nH]c3cc(C(F)(F)F)ccc23)cc1F
pIC50 [3]: 5.68 | pIC50 [4]: 6.48

Fc1ccc(-c2n[nH]c3cc(C(F)(F)F)cnc23)cc1F
pIC50 [3]: 6.35 | pIC50 [4]: 6.59
